Consider two compounds from ChEMBL document CHEMBL3272327, “Hypocholesterolemic activity of 1,3-bis(substituted phenoxy)-2-propanones” (J Med Chem, 1976).

In data set [1] the test system is Mus musculus. Briefly: Antifertility activity in CF1 mouse assessed as proportion of pregnant animals at 50 mg/kg/day, ip (reference value: 100%). The format is ADME, organism-based. Further details: route intraperitoneal. Conditions: in vivo.
Data set [2] concerns Rattus norvegicus. Briefly: Hypocholesterolemic activity in rat assessed as serum triglyceride level at 10 mg/kg/day administered for 8 days (reference value: 100 +/- 15%). The format is functional. The gist of the method: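 Male Sprague-Dawley rats dosed orally at 10 mg/kg/day in 1% CMC. Serum triglycerides were measured with a stat pack kit after 8 days of dosing. Expressed as percent of vehicle control, N = 8; Student's t test.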

Data set [3] relates to Rattus norvegicus. Nature of the data set: Effect on testes weight in rat at 10 mg/kg/day administered for 16 days measured 24 hrs after last drug dosage relative to total body weight (reference value: 1.10 +/- 0.17%). Conditions: in vivo. The format is ADME, organism-based, Testis.
The subject of data set [4] is Rattus norvegicus. Briefly: Effect on vesicular gland weight in rat at 10 mg/kg/day administered for 16 days measured 24 hrs after last drug dosage relative to total body weight (reference value: 0.11 +/- 0.04%). Conditions: in vivo. The format is ADME, organism-based.
Data set [5] has as its system Rattus norvegicus. Nature of the data set: Effect on kidney weight in rat at 10 mg/kg/day administered for 16 days measured 24 hrs after last drug dosage relative to total body weight (reference value: 0.96 +/- 0.08%). The format is ADME, organism-based. Conditions: in vivo.
The nature of data set [6]: Solubility of the compound in 1% CMC. The format is physicochemical.
Data set [7] deals with Rattus norvegicus. Nature of the data set: Effect on glycogen content in rat liver at 10 mg/kg/day administered for 16 days (reference value: 100 +/- 24%). The format is ADME, organism-based. As to conditions: in vivo, 384 h.
In data set [8] the test system is Rattus norvegicus. Nature of the data set: Effect on epididymis and vas deferens weight in rat at 10 mg/kg/day administered for 16 days measured 24 hrs after last drug dosage relative to total body weight (reference value: 0.24 +/- 0.07%). The format is ADME, organism-based. As to conditions: in vivo.
Data set [9] relates to Rattus norvegicus. Nature of the data set: Effect on lipid content in rat liver at 10 mg/kg/day administered for 16 days (reference value: 100 +/- 16%). The format is ADME, organism-based. Conditions: in vivo, 384 h.
The test system of data set [10] is Rattus norvegicus. Briefly: Effect on DNA content in rat liver at 10 mg/kg/day administered for 16 days (reference value: 100 +/- 25%). The format is ADME, organism-based. As to conditions: in vivo, 384 h.
The subject of data set [11] is Mus musculus. Nature of the data set: Antifertility activity in CF1 mouse assessed as proportion of reabsorption litter at 50 mg/kg/day, ip (reference value: 100 +/- 25%). The format is ADME, organism-based. Further details: route intraperitoneal. Conditions: in vivo.
For data set [12], the system named is Mus musculus. Nature of the data set: Antifertility activity in CF1 mouse assessed as proportion of fetus per litter at 50 mg/kg/day, ip (reference value: 100 +/- 25%). The format is ADME, organism-based. More on the design: route intraperitoneal. As to conditions: in vivo.
The subject of data set [13] is Rattus norvegicus. Briefly: Uterotrophic activity in ovariectomized Sprague-Dawley rat assessed as uterine weight administered for 3 days (reference value: 100 +/- 27%). The format is organism-based, Uterus. As to conditions: in vivo, 72 h.
The subject of data set [14] is Rattus norvegicus. Briefly: Effect on liver weight in rat at 10 mg/kg/day administered for 16 days measured 24 hrs after last drug dosage relative to total body weight (reference value: 4.54 +/- 0.29%). Conditions: in vivo. The format is ADME, organism-based.
In data set [15] the test system is Rattus norvegicus. Briefly: Effect on protein content in rat liver at 10 mg/kg/day administered for 16 days (reference value: 100 +/- 6%). The format is ADME, organism-based. Conditions: in vivo, 384 h.
Data set [16] deals with Rattus norvegicus. Nature of the data set: Effect on RNA content in rat liver at 10 mg/kg/day administered for 16 days (reference value: 100 +/- 8%). Conditions: in vivo, 384 h. The format is ADME, organism-based.
In data set [17] the test system is Rattus norvegicus. Nature of the data set: Hypocholesterolemic activity in Sprague-Dawley rat assessed as serum cholesterol level at 10 mg/kg/day, po administered via intubation measured on day 16 by Liebermann-Burchard reaction (reference value: 100%). The format is functional.
Data set [18] relates to Rattus norvegicus. Briefly: Effect on heart weight in rat at 10 mg/kg/day administered for 16 days measured 24 hrs after last drug dosage relative to total body weight (reference value: 0.43 +/- 0.10%). The format is ADME, organism-based. Conditions: in vivo.
The test system of data set [19] is Rattus norvegicus. Nature of the data set: Hypocholesterolemic activity in Sprague-Dawley rat assessed as serum cholesterol level at 10 mg/kg/day, po administered via intubation measured on day 10 by Liebermann-Burchard reaction (reference value: 100%). The format is functional.
In data set [20] the test system is Rattus norvegicus. Briefly: Hypocholesterolemic activity in Sprague-Dawley rat assessed as serum cholesterol level at 10 mg/kg/day, po administered via intubation measured on day 4 by Liebermann-Burchard reaction (reference value: 100%). The format is functional.
Data set [21] can be described thus: Toxicity in ip dosed CF1 mouse assessed as animal death. The format is organism-based. Conditions: in vivo. The gist of the method:
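Male CF1 mice given active propanones ip over 10 mg to 6 g/kg where solubility allowed; deaths recorded to estimate LD50.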

For data set [22], the species on record is Mus musculus. Nature of the data set: Antifertility activity in CF1 mouse assessed as proportion of pregnant animals at 10 ug (reference value: 100%). The format is ADME, organism-based. Conditions: in vivo.
The species named for data set [23] is Mus musculus. Nature of the data set: Antifertility activity in CF1 mouse assessed as proportion of reabsorption litter at 10 ug (reference value: 100 +/- 25%). Conditions: in vivo. The format is ADME, organism-based.
For data set [24], the species on record is Mus musculus. Briefly: Antifertility activity in CF1 mouse assessed as proportion of fetus per litter at 10 ug (reference value: 100 +/- 25%). The format is ADME, organism-based. As to conditions: in vivo.

A value given as a limit tells only on which side of the number the result lay.

As a reminder, the LD50 is the dose expected to kill half of the subjects tested. With `O=C(COc1ccc(Cl)cc1)COc1ccc(Cl)cc1`, the Activity with Mus musculus [1] is 100%; in the data set with Rattus norvegicus [2] it was 108%; in the data set with Rattus norvegicus [3], 1.23%; in the data set on Rattus norvegicus [4], 0.14%; in the data set on Rattus norvegicus [5], 0.86%; with Rattus norvegicus [7] it was 105%. In addition, the Activity is listed as 0.26% in the data set on Rattus norvegicus [8]; 101% in the data set on Rattus norvegicus [9]; 78% in the data set with Rattus norvegicus [10]; 30% in the data set with Mus musculus [11]; 84% in the data set on Mus musculus [12]; 48% in the data set on Rattus norvegicus [13]. The Activity with Rattus norvegicus [14] was found to be 4.51%; with Rattus norvegicus [15], 91%; in the data set with Rattus norvegicus [16], 99%; with Rattus norvegicus [17], 62%; in the data set with Rattus norvegicus [18], 0.39%; with Rattus norvegicus [19], 64%. Moreover, the Activity with Rattus norvegicus [20] was 81%. For the same compound, the solubility entry in data set [6] is listed as “Insoluble”. In addition, the LD50 in data set [21] was > 2000 mg/kg.
With `CC/C(=C(/CC)c1ccc(O)cc1)c1ccc(O)cc1` [DIETHYLSTILBESTROL], the Activity in the data set listed under Mus musculus [22], in the data set filed under Mus musculus [23] and in the data set listed under Mus musculus [24] was 0% in each case.
